# Assay results from ChEMBL document CHEMBL2311361, “Diminutive effect on T and B-cell proliferation of non-cytotoxic α-santonin derived 1,2,3-triazoles: a report” (Eur J Med Chem, 2013).
# Test system: not listed separately
# Assay: Cytotoxicity against in Balb/c mouse T cells at 10^-5 M after 48 hrs by MTT assay
# Type: cell-based
# Details: t-cell, 10 µM
# Summary of the method: (§1)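 Spleens taken aseptically from Balb/c mice (18–22 g). Single-cell suspension made in incomplete RPMI, RBCs lysed with Tris-ammonium chloride, cells washed, resuspended in complete RPMI and checked for viability by trypan blue. Cells seeded at 1 × 10⁶ cells/mL. Compounds in DMSO tested at 1×10⁻⁴, 1×10⁻⁵ and 1×10⁻⁶ M, 48 h, 37 °C, 5% CO₂.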
row,Compound,Activity
1,COc1c(Br)cc(C)cc1-n1nncc1COc1cc(C)c2c(c1C)[C@@H]1OC(=O)[C@@H](C)[C@@H]1CC2,Non-toxic
2,COc1ccc(F)c(-n2nncc2COc2cc(C)c3c(c2C)[C@@H]2OC(=O)[C@@H](C)[C@@H]2CC3)c1Br,Toxic
3,CCCOc1ccc(-n2nncc2COc2cc(C)c3c(c2C)[C@@H]2OC(=O)[C@@H](C)[C@@H]2CC3)cc1Cl,Non-toxic

# Test system: not listed separately
# Assay: Immunosuppressive activity in Balb/c mouse T cells assessed as inhibition of concanavalin A-induced cell proliferation at 10^-4 M after 48 hrs by MTT assay
# Type: functional
# Details: not given
# Summary of the method: as §1
row,Compound,inhibition at 100 µM [%]
1,COc1ccc(F)c(-n2nncc2COc2cc(C)c3c(c2C)[C@@H]2OC(=O)[C@@H](C)[C@@H]2CC3)c1Br,45.7

# Test system: not listed separately
# Assay: Immunosuppressive activity in Balb/c mouse B cells assessed as inhibition of LPS-induced cell proliferation at 10^-4 M after 48 hrs by MTT assay
# Type: functional
# Details: not given
# Summary of the method: as §1
row,Compound,inhibition at 100 µM [%]
1,COc1ccc(F)c(-n2nncc2COc2cc(C)c3c(c2C)[C@@H]2OC(=O)[C@@H](C)[C@@H]2CC3)c1Br,24.3

# Test system: not listed separately
# Assay: Immunosuppressive activity in Balb/c mouse T cells assessed as inhibition of concanavalin A-induced cell proliferation at 10^-6 M after 48 hrs by MTT assay
# Type: functional
# Details: Mus musculus, Balb/c, T-cell, 48 h
# Summary of the method: as §1
row,Compound,inhibition at 1 µM [%]
1,COc1ccc(F)c(-n2nncc2COc2cc(C)c3c(c2C)[C@@H]2OC(=O)[C@@H](C)[C@@H]2CC3)c1Br,14.3
2,CCCOc1ccc(-n2nncc2COc2cc(C)c3c(c2C)[C@@H]2OC(=O)[C@@H](C)[C@@H]2CC3)cc1Cl,7.14

# Test system: not listed separately
# Assay: Immunostimulant activity in Balb/c mouse T cells assessed as inhibition of concanavalin A-induced cell proliferation at 10^-4 M after 48 hrs by MTT assay
# Type: functional
# Details: Mus musculus, Balb/c, T-cell, 48 h
# Summary of the method: as §1
row,Compound,inhibition at 100 µM [%]
1,COc1c(Br)cc(C)cc1-n1nncc1COc1cc(C)c2c(c1C)[C@@H]1OC(=O)[C@@H](C)[C@@H]1CC2,5.71
2,CCCOc1ccc(-n2nncc2COc2cc(C)c3c(c2C)[C@@H]2OC(=O)[C@@H](C)[C@@H]2CC3)cc1Cl,7.14

# Test system: not listed separately
# Assay: Cytotoxicity against in Balb/c mouse B cells at 10^-5 M after 48 hrs by MTT assay
# Type: cell-based
# Details: 10 µM
# Summary of the method: as §1
row,Compound,Activity
1,COc1c(Br)cc(C)cc1-n1nncc1COc1cc(C)c2c(c1C)[C@@H]1OC(=O)[C@@H](C)[C@@H]1CC2,Non-toxic
2,COc1ccc(F)c(-n2nncc2COc2cc(C)c3c(c2C)[C@@H]2OC(=O)[C@@H](C)[C@@H]2CC3)c1Br,Toxic
3,CCCOc1ccc(-n2nncc2COc2cc(C)c3c(c2C)[C@@H]2OC(=O)[C@@H](C)[C@@H]2CC3)cc1Cl,Non-toxic

# Test system: not listed separately
# Assay: Immunostimulant activity in Balb/c mouse B cells assessed as inhibition of LPS-induced cell proliferation at 10^-4 M after 48 hrs by MTT assay
# Type: functional
# Details: not given
# Summary of the method: as §1
row,Compound,inhibition at 100 µM [%]
1,COc1c(Br)cc(C)cc1-n1nncc1COc1cc(C)c2c(c1C)[C@@H]1OC(=O)[C@@H](C)[C@@H]1CC2,15.7
2,CCCOc1ccc(-n2nncc2COc2cc(C)c3c(c2C)[C@@H]2OC(=O)[C@@H](C)[C@@H]2CC3)cc1Cl,21.4

# Test system: not listed separately
# Assay: Immunostimulant activity in Balb/c mouse T cells assessed as inhibition of concanavalin A-induced cell proliferation at 10^-6 M after 48 hrs by MTT assay
# Type: functional
# Details: not given
# Summary of the method: as §1
row,Compound,inhibition at 1 µM [%]
1,COc1c(Br)cc(C)cc1-n1nncc1COc1cc(C)c2c(c1C)[C@@H]1OC(=O)[C@@H](C)[C@@H]1CC2,5.71

# Test system: not listed separately
# Assay: Immunostimulant activity in Balb/c mouse B cells assessed as inhibition of LPS-induced cell proliferation at 10^-6 M after 48 hrs by MTT assay
# Type: functional
# Details: not given
# Summary of the method: as §1
row,Compound,inhibition at 1 µM [%]
1,COc1c(Br)cc(C)cc1-n1nncc1COc1cc(C)c2c(c1C)[C@@H]1OC(=O)[C@@H](C)[C@@H]1CC2,27.1
2,CCCOc1ccc(-n2nncc2COc2cc(C)c3c(c2C)[C@@H]2OC(=O)[C@@H](C)[C@@H]2CC3)cc1Cl,41.4

# Test system: not listed separately
# Assay: Immunosuppressive activity in Balb/c mouse T cells assessed as inhibition of concanavalin A-induced cell proliferation at 10^-5 M after 48 hrs by MTT assay
# Type: functional
# Details: not given
# Summary of the method: as §1
row,Compound,inhibition at 10 µM [%]
1,COc1ccc(F)c(-n2nncc2COc2cc(C)c3c(c2C)[C@@H]2OC(=O)[C@@H](C)[C@@H]2CC3)c1Br,37.1
2,CCCOc1ccc(-n2nncc2COc2cc(C)c3c(c2C)[C@@H]2OC(=O)[C@@H](C)[C@@H]2CC3)cc1Cl,27.1

# Test system: Plasmodium falciparum
# Assay: Antimalarial activity against chloroquine-resistant Plasmodium falciparum Smith
# Type: functional
# Details: read-out: ED50 (the source's name)
row,Compound,EC50 [µg/mL]
1,CC1=CC2C[C@]3(C)CC[C@H]4[C@H](C)C(=O)O[C@@H]4C13OO2 (some centres not stated),0.729

# Test system: not listed separately
# Assay: Cytotoxicity against in Balb/c mouse B cells at 10^-6 M after 48 hrs by MTT assay
# Type: cell-based
# Details: 1 µM
# Summary of the method: as §1
row,Compound,Activity
1,COc1c(Br)cc(C)cc1-n1nncc1COc1cc(C)c2c(c1C)[C@@H]1OC(=O)[C@@H](C)[C@@H]1CC2,Non-toxic
2,COc1ccc(F)c(-n2nncc2COc2cc(C)c3c(c2C)[C@@H]2OC(=O)[C@@H](C)[C@@H]2CC3)c1Br,Toxic
3,CCCOc1ccc(-n2nncc2COc2cc(C)c3c(c2C)[C@@H]2OC(=O)[C@@H](C)[C@@H]2CC3)cc1Cl,Non-toxic

# Test system: not listed separately
# Assay: Immunostimulant activity in Balb/c mouse B cells assessed as inhibition of LPS-induced cell proliferation at 10^-5 M after 48 hrs by MTT assay
# Type: functional
# Details: not given
# Summary of the method: as §1
row,Compound,inhibition at 10 µM [%]
1,COc1c(Br)cc(C)cc1-n1nncc1COc1cc(C)c2c(c1C)[C@@H]1OC(=O)[C@@H](C)[C@@H]1CC2,28.6
2,COc1ccc(F)c(-n2nncc2COc2cc(C)c3c(c2C)[C@@H]2OC(=O)[C@@H](C)[C@@H]2CC3)c1Br,1.42
3,CCCOc1ccc(-n2nncc2COc2cc(C)c3c(c2C)[C@@H]2OC(=O)[C@@H](C)[C@@H]2CC3)cc1Cl,12.8

# Test system: not listed separately
# Assay: Immunosuppressive activity in Balb/c mouse B cells assessed as inhibition of LPS-induced cell proliferation at 10^-6 M after 48 hrs by MTT assay
# Type: functional
# Details: not given
# Summary of the method: as §1
row,Compound,inhibition at 1 µM [%]
1,COc1ccc(F)c(-n2nncc2COc2cc(C)c3c(c2C)[C@@H]2OC(=O)[C@@H](C)[C@@H]2CC3)c1Br,1.42

# Test system: not listed separately
# Assay: Immunostimulant activity in Balb/c mouse T cells assessed as inhibition of concanavalin A-induced cell proliferation at 10^-5 M after 48 hrs by MTT assay
# Type: functional
# Details: not given
# Summary of the method: as §1
row,Compound,inhibition at 10 µM [%]
1,COc1c(Br)cc(C)cc1-n1nncc1COc1cc(C)c2c(c1C)[C@@H]1OC(=O)[C@@H](C)[C@@H]1CC2,7.14

# Test system: not listed separately
# Assay: Cytotoxicity against in Balb/c mouse B cells at 10^-4 M after 48 hrs by MTT assay
# Type: cell-based
# Details: 100 µM
# Summary of the method: as §1
row,Compound,Activity
1,COc1c(Br)cc(C)cc1-n1nncc1COc1cc(C)c2c(c1C)[C@@H]1OC(=O)[C@@H](C)[C@@H]1CC2,Non-toxic
2,COc1ccc(F)c(-n2nncc2COc2cc(C)c3c(c2C)[C@@H]2OC(=O)[C@@H](C)[C@@H]2CC3)c1Br,Toxic
3,CCCOc1ccc(-n2nncc2COc2cc(C)c3c(c2C)[C@@H]2OC(=O)[C@@H](C)[C@@H]2CC3)cc1Cl,Non-toxic

# Test system: not listed separately
# Assay: Cytotoxicity against in Balb/c mouse T cells at 10^-6 M after 48 hrs by MTT assay
# Type: cell-based
# Details: t-cell, 1 µM
# Summary of the method: as §1
row,Compound,Activity
1,COc1c(Br)cc(C)cc1-n1nncc1COc1cc(C)c2c(c1C)[C@@H]1OC(=O)[C@@H](C)[C@@H]1CC2,Non-toxic
2,COc1ccc(F)c(-n2nncc2COc2cc(C)c3c(c2C)[C@@H]2OC(=O)[C@@H](C)[C@@H]2CC3)c1Br,Toxic
3,CCCOc1ccc(-n2nncc2COc2cc(C)c3c(c2C)[C@@H]2OC(=O)[C@@H](C)[C@@H]2CC3)cc1Cl,Non-toxic

# Test system: not listed separately
# Assay: Cytotoxicity against in Balb/c mouse T cells at 10^-4 M after 48 hrs by MTT assay
# Type: cell-based
# Details: t-cell, 100 µM
# Summary of the method: as §1
row,Compound,Activity
1,COc1c(Br)cc(C)cc1-n1nncc1COc1cc(C)c2c(c1C)[C@@H]1OC(=O)[C@@H](C)[C@@H]1CC2,Non-toxic
2,COc1ccc(F)c(-n2nncc2COc2cc(C)c3c(c2C)[C@@H]2OC(=O)[C@@H](C)[C@@H]2CC3)c1Br,Toxic
3,CCCOc1ccc(-n2nncc2COc2cc(C)c3c(c2C)[C@@H]2OC(=O)[C@@H](C)[C@@H]2CC3)cc1Cl,Non-toxic
